Results published in ChEMBL document CHEMBL4680091, “Discovery of Novel Spiro[3H-indole-3,2'-pyrrolidin]-2(1H)-one Compounds as Chemically Stable and Orally Active Inhibitors of the MDM2-p53 Interaction” (J Med Chem, 2016).

How the values were obtained:
[1] = molecular target: Tumour suppressor p53/oncoprotein Mdm2 (Homo sapiens, UniProt Q00987); experiment: Inhibition of GST-tagged MDM2 (amino acids 17 to 111 residues)/p53 (unknown origin) interaction incubated for 15 mins by; type: protein assay
[2] = test system: SJSA-1; experiment: Antiproliferative activity against human SJSA-1 cells expression wild type p53 incubated for 3 days by Alamar Blue dye based assay; type: functional, cell-based; conditions: SJSA-1, 72 h
[3] = test system: SK-OV-3; experiment: Antiproliferative activity against human SK-OV-3 cells expression p53 mutant incubated for 3 days by Alamar Blue dye based assay; type: functional, cell-based; conditions: SK-OV-3, 72 h
Summary of the method: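 p53-mutant SK-OV-3 cells were used in a growth/proliferation assay, with compounds tested up to 25 μM.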

[4] = Volume of distribution at steady state in NMRI mouse at 5 mg/kg, iv; type: ADME, organism-based; conditions: in vivo, read-out: Vdss
Summary of the method: (§1)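 Non-tumor-bearing female NMRI nude mice were given a single dose by one of two routes. The iv arm received 5 mg/kg as a bolus in 25% HP-B-CD. The po arm received 50 mg/kg in 0.5% Natrosol (pH 7-8, NaOH titrated). Both used 10 ml/kg. Plasma levels were measured by LC/MS/MS, n=3 per dose group. Parameters came from non-compartmental analysis, with AUC0-24h by linear trapezoidal interpolation.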

[5] = AUC (0 to 24 hrs) in NMRI mouse at 50 mg/kg, po; type: ADME, organism-based; parameters: time < 24 hr, route oral, dose 50 mg/kg; conditions: in vivo; summary of the method: as §1
[6] = Oral bio availability in NMRI mouse at 50 mg/kg; type: ADME, organism-based; conditions: in vivo; summary of the method: as §1
[7] = Clearance in NMRI mouse at 5 mg/kg, iv; type: ADME, organism-based; conditions: in vivo; summary of the method: as §1
[8] = Cmax in NMRI mouse at 50 mg/kg, po; type: ADME, organism-based; parameters: route oral, dose 50 mg/kg; conditions: in vivo; summary of the method: as §1

Tumour suppressor p53/oncoprotein Mdm2, sequence (P04637 whole entry, the tested form may be a part): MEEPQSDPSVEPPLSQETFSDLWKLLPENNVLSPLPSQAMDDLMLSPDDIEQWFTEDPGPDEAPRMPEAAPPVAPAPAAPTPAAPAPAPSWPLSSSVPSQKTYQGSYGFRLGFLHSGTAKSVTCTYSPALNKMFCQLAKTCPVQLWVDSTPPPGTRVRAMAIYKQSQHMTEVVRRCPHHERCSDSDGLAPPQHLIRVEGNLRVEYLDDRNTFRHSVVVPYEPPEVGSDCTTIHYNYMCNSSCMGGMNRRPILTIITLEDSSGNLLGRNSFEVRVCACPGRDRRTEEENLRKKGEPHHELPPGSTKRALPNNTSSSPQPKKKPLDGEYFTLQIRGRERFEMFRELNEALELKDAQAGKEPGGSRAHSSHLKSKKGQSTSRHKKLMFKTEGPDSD
Tumour suppressor p53/oncoprotein Mdm2, sequence (Q00987 whole entry, the tested form may be a part): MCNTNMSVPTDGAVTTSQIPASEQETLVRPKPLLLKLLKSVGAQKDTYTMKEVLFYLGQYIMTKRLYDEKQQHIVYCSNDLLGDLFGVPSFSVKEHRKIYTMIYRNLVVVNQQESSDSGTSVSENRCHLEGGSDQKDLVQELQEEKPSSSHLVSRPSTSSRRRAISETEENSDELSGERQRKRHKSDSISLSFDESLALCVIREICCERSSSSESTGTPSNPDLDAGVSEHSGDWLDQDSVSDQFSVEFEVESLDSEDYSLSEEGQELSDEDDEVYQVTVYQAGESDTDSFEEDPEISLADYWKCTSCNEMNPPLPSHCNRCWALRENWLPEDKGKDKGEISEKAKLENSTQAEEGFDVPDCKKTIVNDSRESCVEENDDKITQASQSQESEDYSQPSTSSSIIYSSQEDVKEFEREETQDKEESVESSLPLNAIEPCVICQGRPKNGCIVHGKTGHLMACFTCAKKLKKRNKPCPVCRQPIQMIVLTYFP

Compound | IC50 [1] | further results
C[C@H]1[C@@H](NCC(=O)O)[C@H](c2cccc(Cl)c2F)[C@]2(C(=O)Nc3cc(Cl)ccc32)N1CC1CC1 | 62 nM | IC50 [2]: 2880 nM; IC50 [3]: > 25 µM
C[C@H]1[C@@H](N)[C@H](c2cccc(Cl)c2F)[C@]2(C(=O)Nc3cc(Cl)ccc32)N1CC1CC1 | 157 nM | IC50 [2]: 2980 nM; IC50 [3]: > 25 µM
CCOc1cccc(CN2[C@@H](C)[C@@H](N)[C@H](c3cccc(Cl)c3F)[C@]23C(=O)Nc2cc(Cl)ccc23)c1 (racemic) | 57 nM | 
CC(=O)N1CC[C@H]2[C@@H]1[C@H](c1cccc(Cl)c1F)[C@]1(C(=O)Nc3cc(Cl)ccc31)N2CC1CC1 (racemic) | 212 nM | 
C[C@H]1[C@@H](N)[C@H](c2cccc(Cl)c2)[C@]2(C(=O)Nc3cc(Cl)ccc32)N1CC1CC1 | 563 nM | 
CC(C)CCN1[C@@H](Cn2cncn2)[C@@H](N)[C@H](c2cccc(Cl)c2)[C@]12C(=O)Nc1cc(Cl)ccc12 (racemic) | 2060 nM | 
O=C1Nc2cc(Cl)ccc2[C@@]12[C@@H](c1cccc(Cl)c1F)[C@@H]1NCC[C@@H]1N2CC1CC1 | 137 nM | IC50 [2]: 2610 nM; IC50 [3]: > 25 µM
CCOc1cccc(CN2[C@H]3C[C@H](c4ccc(C(=O)O)cc4)N[C@H]3[C@H](c3cccc(Cl)c3F)[C@]23C(=O)Nc2cc(Cl)ccc23)c1 |  | IC50 [2]: 67 nM; Vd [4]: 1 L/kg; AUC(0-t) at 24 h [5]: 8 µM·h; IC50 [3]: > 25 µM; bioavailability [6]: 13%; clearance [7]: 23.2 mL/min/kg; Cmax [8]: 3.4 µM
O=C(O)CN1CC[C@H]2[C@@H]1[C@H](c1cccc(Cl)c1)[C@]1(C(=O)Nc3cc(Cl)ccc31)N2CC1CC1 (racemic) | 80 nM | 

The next lines start with results.

IC50 [1] | Compound | further results
36000 nM | O=C1Nc2cc(Cl)ccc2[C@]12CNC[C@@H]2c1cccc(Cl)c1 (racemic) | 
15200 nM | O=C1Nc2cc(Cl)ccc2[C@]12N[C@@H](Cc1c[nH]cn1)[C@@H]([N+](=O)[O-])[C@@H]2c1cccc(Cl)c1 (racemic) | 
36500 nM | O=C1Nc2cc(Cl)ccc2[C@]12NC[C@@H]([N+](=O)[O-])[C@@H]2c1cccc(Cl)c1 (racemic) | 
15600 nM | O=C1Nc2cc(Cl)ccc2[C@]12N[C@@H](Cc1ccccc1)[C@@H]([N+](=O)[O-])[C@@H]2c1cccc(Cl)c1 (racemic) | 
74000 nM | C[C@@H]1N[C@@]2(C(=O)Nc3cc(Cl)ccc32)[C@@H](c2cccc(Cl)c2)[C@@H]1N (racemic) | 
944 nM | CC(C)CN1C[C@@H](N)[C@H](c2cccc(Cl)c2)[C@]12C(=O)Nc1cc(Cl)ccc12 | 
18600 nM | O=C(O)C[C@@H]1N[C@@]2(C(=O)Nc3cc(Cl)ccc32)[C@@H](c2cccc(Cl)c2)[C@@H]1[N+](=O)[O-] (racemic) | 
819 nM | CC(C)(C)CN1C[C@@H](N)[C@H](c2cccc(Cl)c2)[C@]12C(=O)Nc1cc(Cl)ccc12 | 
